Most compounds without a hit are left out; they make up all but 2.1% or so of the library.
GRK2 inh: blocks RNA aptamer binding to human GRK2; P25098; bead flow cytometry, FAM-aptamer displacement from GRK2; inhibition of aptamer binding, % at 10 µM; 330,000 tested, 0.59% active;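 active = inhibition of aptamer binding above 40%, roughly 3 SD of noise, on plates passing a quality check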;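 note: median bead fluorescence of bound FAM aptamer so fluorescent compounds give negative values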
DNMT1 block: inhibitors of human DNMT1 | inhibition (reported as % activation of signal), % at 10 µM | DNMT1 molecular beacon, Hinp1I cleavage, fluorescence | 360,000 tested, 0.83% active | P26358 | AID 588458; in the data active = inhibition above about 50%
Scp-1 inhibitor: inhibitors of human Scp-1 phosphatase | Q9GZU7 | Recombinant Scp1, phosphopeptide, malachite green phosphate absorbance | inhibition, % at 20 µM | 340,000 tested, 0.88% active | AID 493091;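 active = inhibition above about 50% at 20 µM, limit read from the data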;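 note: plate controls were DMSO wells with enzyme for no effect and wells lacking enzyme for full effect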
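System: truncated SCP-1 phosphatase (76-261aa); medium: Tris acetate buffer pH 5.5 with MgCl2 and Tween-20; incubation: 45 min room-temperature reaction, 5 min colour, 30 min stabiliser; compound: single 20 µM dose, 1% DMSO; reagent: Phosphorylated 17-residue peptide substrate; read-out: % inhibition at 20 µM; technique: colorimetric free-phosphate detection, absorbance 630 nm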
LMPTP block: blocks human LMPTP phosphatase. P24666. recombinant LMPTP-A, OMFP fluorogenic substrate, fluorescence intensity. 360,000 tested, 0.22% active. inhibition, % at 20 µM;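 active = compounds that cut the enzyme signal by at least half of the control window in the single-dose screen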;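 note: plate controls were DMSO wells with enzyme plus substrate for no effect and substrate without enzyme for full effect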
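Test system: LMPTP-A phosphatase enzyme; input: 0.625 nM LMPTP-A final; reagent: OMFP substrate, 400 µM final; compound dosing: 20 µM single dose, 3% DMSO; incubation: 50 min dark incubation at room temperature; measured by: endpoint fluorescence intensity from OMFP dephosphorylation; measure: % inhibition relative to no-enzyme and uninhibited control wells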
SUMO1-SIM PPI: alters human SUMO1 binding to SIM partners. SUMO1 binding to a labelled peptide, TR-FRET, 1 h. inhibition, % at 20 µM. 360,000 tested, 0.33% active. AID 602429; in the data active = inhibition above about 37%
Target sequence (P63165 whole entry, looked up): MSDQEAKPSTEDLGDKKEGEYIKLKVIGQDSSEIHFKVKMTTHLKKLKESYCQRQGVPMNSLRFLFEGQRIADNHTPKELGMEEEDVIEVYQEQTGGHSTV
STEP block: inhibitors of human striatal-enriched phosphatase STEP. recombinant STEP, OMFP fluorogenic substrate, fluorescence. inhibition, % at 20 µM. 360,000 tested, 0.25% active;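 active = inhibition at 20 µM, scaled per plate between control wells, above about 37%, limit read from the data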;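 note: 0% = DMSO with enzyme and substrate and 100% = substrate only without enzyme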
Target sequence (P54829 whole entry, looked up): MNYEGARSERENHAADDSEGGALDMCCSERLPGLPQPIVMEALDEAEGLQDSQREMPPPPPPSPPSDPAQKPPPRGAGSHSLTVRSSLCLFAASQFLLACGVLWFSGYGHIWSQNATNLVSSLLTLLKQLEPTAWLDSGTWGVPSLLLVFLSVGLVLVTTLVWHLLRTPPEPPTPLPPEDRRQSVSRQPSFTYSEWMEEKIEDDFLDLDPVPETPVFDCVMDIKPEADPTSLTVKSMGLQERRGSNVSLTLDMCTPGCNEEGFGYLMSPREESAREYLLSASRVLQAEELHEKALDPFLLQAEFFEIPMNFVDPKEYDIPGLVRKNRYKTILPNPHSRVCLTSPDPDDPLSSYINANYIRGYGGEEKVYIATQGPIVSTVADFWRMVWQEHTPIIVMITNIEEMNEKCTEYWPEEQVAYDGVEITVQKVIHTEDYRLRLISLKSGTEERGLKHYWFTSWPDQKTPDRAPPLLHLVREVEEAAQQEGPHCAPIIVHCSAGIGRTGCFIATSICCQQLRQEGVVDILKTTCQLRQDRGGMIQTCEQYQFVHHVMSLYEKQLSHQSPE
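Material: STEP (striatal-enriched tyrosine phosphatase) enzyme, cell-free; Compound dosing: 20 µM single dose in 1% DMSO; Technique: fluorescence read at 480 nm ex / 540 nm em; Times: reaction 20 min, ambient temperature; Medium: 50 mM Bis-Tris pH 6.0 with 2.5 mM DTT and 0.005% Tween 20; Also added: OMFP at 25 µM.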
DNMT1 interf DR: counter-screen for DNMT1 inhibitors: spectral interference, dose response. shares compounds with DNMT1 block. molecular beacon fluorescence. IC50, µM. 200 tested, under 10 active. AID 602382; call rule not given here
DNMT1 confirm: confirmation of human DNMT1 inhibitors. shares compounds with DNMT1 block. DNMT1 molecular beacon HinP1I cleavage, fluorescence. inhibition, % at 10 µM. 2,300 tested, 8% active. AID 602385;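 active = average inhibition of at least 30% in the single-concentration confirmation test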
Beacon interf: beacon fluorescence artifact counter-screen | shares compounds with DNMT1 block | 2,300 tested, 1% active | DNMT1 molecular beacon spectral interference counterscreen, fluorescence 485/520 | activation (fluorescence interference), % at 10 µM;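 active = activation of at least 30% at 10 µM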;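 note: DNMT1 catalytic domain with a HinP1I cleavage step and a FAM/dabcyl DNA beacon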
The depositor's hits bear a star; . = no result shown.

SMILES	GRK2 inh	DNMT1 block	Scp-1 inhibitor	LMPTP block	SUMO1-SIM PPI	STEP block	DNMT1 confirm	Beacon interf	others
CN1CCCC1CCNc1ccc2c(=O)c3ccccc3oc2c1 (stereo not given)	0	17	4	3	-2	6	.	.
Cc1ccc(NC(=O)Nc2nnc(-c3ccccc3F)s2)cc1	0	56*	-9	0	1	-1	4	1
COc1cc(/C=C2/SC(=O)N(Cc3ccccc3Cl)C2=O)ccc1OCc1ccncc1	0	64*	18	0	0	-1	7	8
O=C(Nc1cccc(Cl)c1)c1nc[nH]c1C(=O)NCCCNC(=O)c1[nH]cnc1C(=O)Nc1cccc(Cl)c1	0	61*	0	1	4	-1	2	-3
CCC(C)n1c(NC(=O)c2ccccc2)c(C#N)c2nc3ccccc3nc21 (stereo not given)	3	73*	-2	16	43*	3	8	6
Cc1ccc(S(=O)(=O)C[C@@H]2OC[C@H](C(C)C)N2S(=O)(=O)c2ccc(C)cc2)cc1	.	.	.	1	4	.	.	.
COc1ccccc1/C=C/C=c1\sc2nc(=O)c(Cc3ccccc3)nn2c1=O	5	93*	3	11	15	5	11	-1
C[C@@H]1CN([C@H](C)CO)C(=O)CCCn2nncc2CO[C@H]1CN(C)S(=O)(=O)c1ccc(C#N)cc1	.	7	.	-2	3	0	.	.
COC1=C(N)C(=O)c2nc(C)ccc2C1=O	.	78*	34	3	0	2	53*	-7	DNMT1 interf DR=>99
CCC(NC(=O)c1cccc(Cn2nc(C)c([N+](=O)[O-])c2C)c1)c1ccc(C(C)C)cc1 (stereo not given)	2	55*	0	5	1	0	2	5
COc1ccc(CN([C@H](CO)CC(C)C)S(=O)(=O)N(Cc2ccccc2)[C@H](CO)CC(C)C)cc1	0	-20	0	2	4	-3	.	.
COc1ccc2cc3c(N)nn(C(=O)Cc4ccc(Cl)cc4)c3nc2c1	0	69*	-3	1	3	1	0	1
COc1cccc(-c2[nH]nc3c2C(c2ccoc2)C(C#N)=C(N)O3)c1 (stereo not given)	8	67*	17	0	18	1	4	1
O=C(N/N=C/c1coc2ccccc2c1=O)c1cn(-c2ccccc2)nc1-c1ccc(F)cc1	0	59*	-7	0	6	8	1	4
Cn1nc(C(=O)NCC(=O)Nc2ccc(F)c(F)c2)ccc1=O	.	7	.	-1	0	0	.	.
CC(C)Nc1nc(Nc2ccc(F)cc2)c2sccc2n1	.	1	.	33	-4	2	.	.
O=C1NC(C2CC3C=CC2C3)Nc2ccccc21 (stereo not given)	.	0	.	0	3	1	.	.
COc1ccc(/C=C/C(=O)NC(=S)Nc2cc3oc4ccccc4c3cc2OC)cc1	0	57*	1	1	5	0	0	-10
CC1Sc2ccc(C(=O)N(CCc3ccccc3)Cc3ccccc3)cc2NC1=O (stereo not given)	.	83*	.	2	3	0	1	7
COc1cc(NS(=O)(=O)c2ccc(OC)c(C)c2C)c(OC)cc1Cl	4	-3	-12	3	3	-3	.	.
CCC1(C)CC2(CCCN(CCC(O)(c3ccccc3)c3ccccc3)C2)CCO1 (stereo not given)	0	9	-5	-2	4	-2	.	.
COc1cc(C(=O)c2nccc3cc(OC)c(OC)cc23)c([N+](=O)[O-])cc1OC	3	58*	-7	3	9	3	0	-2
C=C/C(C)=C/CC1C(=C)CCC2C(C)(C(=O)O)CCCC12C (stereo not given)	2	81*	4	0	16	0	11	-4
CCNc1nc(-c2sc(NC(=O)C(C)(C)C)nc2C)c(-n2cc(-c3ccccc3)nn2)s1	.	.	.	2	-3	.	.	.
CSc1ccccc1NC(=O)c1cc(-c2cccnc2)nc2ccc(Br)cc12	0	56*	4	4	10	7	0	-5
SMILES	GRK2 inh	DNMT1 block	Scp-1 inhibitor	LMPTP block	SUMO1-SIM PPI	STEP block	DNMT1 confirm	Beacon interf	others
O=C(C[C@@H]1C=C[C@H](NC(=O)Cc2ccccn2)[C@@H](CO)O1)NCCc1ccccc1	.	.	.	-2	2	.	.	.
Cn1c(-c2ccccc2)cc(=O)n1-c1ccccc1	.	70*	-5	0	4	1	7	5
O=C(NCc1ccccn1)[C@@H]1CCCN1C(=O)[C@@H]1CCCN1C(=O)c1cccc2ccccc12	.	.	.	-2	-4	.	.	.
OC(c1ccc(F)cc1)c1nc(-c2cc3ccccc3o2)cs1 (stereo not given)	.	-1	.	3	-8	0	.	.
CCOC(=O)C1=C(C)N(C[C@@H]2CC[C@@H](Cc3ccc(-c4ccccc4)cc3)O2)C(=O)NC1c1ccc(C(F)(F)F)cc1 (stereo not given in full)	4	-7	-1	3	1	0	.	.
C=CCn1c(Cc2ccccc2)n[nH]c1=S	2	1	-1	-4	6	5	.	.
CC1(C(=O)Nc2ccc3c(c2)OCCO3)CN(S(C)(=O)=O)CC(=O)N1CCc1ccccc1F (stereo not given)	.	.	.	-1	-2	.	.	.
CCOC(=O)C1CCCN(C(=O)c2cc(-c3ccncc3)nc3ccccc23)C1 (stereo not given)	0	0	-9	-1	1	3	.	.
CCN1C(=O)[C@H]2[C@@H](c3ccc(C(F)(F)F)cc3)N[C@]3(CCCN(CC4CCCCC4)C3=O)[C@H]2C1=O	.	1	.	0	-2	0	.	.
CC1(C(=O)Nc2ccc3c(c2)OCCO3)CN(S(C)(=O)=O)CC(=O)N1Cc1cccs1 (stereo not given)	.	.	.	-1	-2	.	.	.
CC(=O)c1cccc(NC(=O)C2CC(=O)N(c3ccc4c(c3)OCCO4)C2)c1 (stereo not given)	0	0	-3	-1	3	0	.	.
Cc1ccc(NC(=O)c2ccc(CN3CCc4ccccc4C3)cc2)cc1	0	-12	-4	-1	-3	1	.	.
CCOC(=O)c1cccc(NC(=O)CSc2nc3ccccc3c(=O)n2CC)c1	3	-2	-2	0	2	0	.	.
Cc1cc(C)cc(Nc2nc3c(S(=O)(=O)c4ccccc4)nnn3c3ccccc23)c1	0	54*	-1	-1	-4	3	3	-4
CC(=O)N1CCC(C(=O)N2c3ccccc3N=C(c3ccc(C(F)(F)F)cc3)C2C(=O)NC(C)C)CC1 (stereo not given)	.	.	.	-1	-6	.	.	.
COC(=O)c1ccc(N2CCS(=O)(=O)CC2)cc1	0	59*	7	0	3	-5	2	4

Compound activity: PubChem BioAssay, several laboratories
